Measured values reported in paper PMC8511081 (European journal of medicinal chemistry, 2021).
Entries after “also recorded” stand apart in the source; their conditions may differ.

Key:
[1] = target: T1, sGC (Homo sapiens, UniProt Q02153); assay type: biochemical; settings: 100 μM screening on Fe2+-sGC and Fe3+-sGC (Fig. 2)
T1 sequence (Q02153 1-619): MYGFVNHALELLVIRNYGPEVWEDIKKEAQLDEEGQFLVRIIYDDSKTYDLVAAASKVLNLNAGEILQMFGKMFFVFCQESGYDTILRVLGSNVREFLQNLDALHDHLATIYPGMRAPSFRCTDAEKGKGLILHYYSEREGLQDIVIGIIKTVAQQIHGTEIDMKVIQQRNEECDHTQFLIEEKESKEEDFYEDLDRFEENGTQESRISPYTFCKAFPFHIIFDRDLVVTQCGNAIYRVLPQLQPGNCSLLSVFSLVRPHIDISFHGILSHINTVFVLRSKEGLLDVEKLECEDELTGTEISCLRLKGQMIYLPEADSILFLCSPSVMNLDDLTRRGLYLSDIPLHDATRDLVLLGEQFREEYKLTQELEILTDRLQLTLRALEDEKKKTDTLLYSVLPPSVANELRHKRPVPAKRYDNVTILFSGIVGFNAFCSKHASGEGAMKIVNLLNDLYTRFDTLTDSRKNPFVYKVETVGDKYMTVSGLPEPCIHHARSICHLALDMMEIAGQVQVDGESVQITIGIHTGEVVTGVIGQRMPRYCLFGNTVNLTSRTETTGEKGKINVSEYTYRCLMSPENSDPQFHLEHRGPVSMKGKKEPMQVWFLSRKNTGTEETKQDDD
T1 sequence (Q02108 1-690 partner): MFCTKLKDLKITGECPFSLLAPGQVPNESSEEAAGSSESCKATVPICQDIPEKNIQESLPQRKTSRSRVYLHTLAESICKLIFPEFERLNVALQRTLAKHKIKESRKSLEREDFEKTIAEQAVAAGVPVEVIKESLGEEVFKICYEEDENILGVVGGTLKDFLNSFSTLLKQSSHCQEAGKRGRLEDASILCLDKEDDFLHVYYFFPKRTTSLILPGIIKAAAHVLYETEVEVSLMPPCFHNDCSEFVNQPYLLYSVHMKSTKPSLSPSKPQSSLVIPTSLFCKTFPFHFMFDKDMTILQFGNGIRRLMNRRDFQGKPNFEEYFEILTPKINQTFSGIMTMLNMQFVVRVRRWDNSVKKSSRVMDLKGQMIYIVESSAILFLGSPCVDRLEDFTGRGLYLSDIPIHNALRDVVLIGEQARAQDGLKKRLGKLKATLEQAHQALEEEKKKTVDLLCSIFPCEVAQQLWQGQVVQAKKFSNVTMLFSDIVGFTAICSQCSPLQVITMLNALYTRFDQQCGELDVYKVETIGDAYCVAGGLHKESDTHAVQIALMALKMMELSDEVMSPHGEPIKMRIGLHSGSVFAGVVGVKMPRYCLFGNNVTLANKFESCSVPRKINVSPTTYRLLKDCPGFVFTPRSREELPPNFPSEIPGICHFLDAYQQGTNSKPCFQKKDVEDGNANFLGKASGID
Outline: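 Human α1/β1 sGC from Sf9 cells was purified on DEAE, Ni-agarose and gel filtration. The ferric form was made by adding 10 μM ODQ at pre-incubation. Then 15 min at 37 °C with 1 mM GTP/[α-32P]GTP; zinc carbonate stop; [32P]cGMP measured.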

[2] = system: sGC; settings: cited from earlier work
[3] = target: T2, human sGC with ferric heme (Fe3+-sGC) (Homo sapiens, UniProt Q02153); assay: cGMP-forming activity of purified sGC with ferric heme; assay type: biochemical; settings: for activation of Fe3+-sGC: 100 μM, Fig. 2B; for shape of the activation curve: dose-dependent activation of sGC with ferric heme, Fig. 3
T2 sequence (Q02153 1-619): T1 sequence (Q02153 1-619)
T2 sequence (Q02108 1-690 partner): T1 sequence (Q02108 1-690 partner)

[4] = target: T3, human sGC with ferrous heme (Fe2+-sGC) (Homo sapiens, UniProt Q02153); assay: cGMP-forming activity of purified sGC with ferrous heme; assay type: biochemical; settings: 100 μM, Fig. 2A
T3 sequence (Q02153 1-619): T1 sequence (Q02153 1-619)
T3 sequence (Q02108 1-690 partner): T1 sequence (Q02108 1-690 partner)
Outline: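 Ferrous-heme human α1/β1 sGC, expressed in Sf9 cells and purified through DEAE, Ni-agarose and Superdex 200. Reaction started at 37 °C with 1 mM GTP/[α-32P]GTP (~100000 cpm) for 15 min. Stopped by zinc carbonate precipitation; [32P]cGMP formed.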

Compound	sGC activation [1]	shape of the activation curve [3]	activation of Fe3+-sGC [3]	further results
O=C(O)CCCCN(CCc1ccccc1OCc1ccc(CCc2ccccc2)cc1)Cc1ccc(C(=O)O)cc1 [cinaciguat]				estimated EC50 [2]: low nanomolar range
Cc1ccc(C)c(N(CCCC(C)(C)C(=O)O)C(=O)CCCCC(=O)O)c1 [Compound 10f, 6-((4-carboxy-4-methylpentyl)(2,5-dimethylphenyl)amino)-6-oxohexanoic acid]			weak, yet statistically significant activation	
Cc1ccc(C)c(OCCCCC(=O)O)c1 [Compound 4c, 5-(2,5-dimethylphenoxy)pentanoic acid]	activated both Fe^2+-sGC and Fe^3+-sGC	typical S-shaped pattern		
Cc1ccc(C)c(N(CCCC(C)(C)C(=O)O)C(=O)CCCC(=O)O)c1 [Compound 10e, 5-(4-carboxy-N-(2,5-dimethylphenyl)butanamido)-2,2-dimethylpentanoic acid]			weak, yet statistically significant activation	
Cc1ccc(C)c(OCC(=O)O)c1 [Compound 4a, 2-(2,5-dimethylphenoxy)acetic acid]	not conducive to sGC activation			
Cc1ccc(C)c(OCCCC(=O)O)c1 [Compound 4b, 4-(2,5-dimethylphenoxy)butanoic acid]	not conducive to sGC activation			
Cc1ccc(C)c(N(CCCC(C)(C)C(=O)O)C(=O)CCC(=O)O)c1 [Compound 10d, 5-(3-carboxy-N-(2,5-dimethylphenyl)propanamido)-2,2-dimethylpentanoic acid]			weak, yet statistically significant activation	
CCC(CCCOc1cc(C)ccc1C)C(=O)O (centres unmarked) [Compound 15a, 5-(2,5-dimethylphenoxy)-2-ethylpentanoic acid]			significantly hampered the activation	activation of Fe2+-sGC [4]: blocked the activation
Cc1ccc(C)c(N(CCCC(C)(C)C(=O)O)C(=O)CCCCC(=O)N(CCCC(C)(C)C(=O)O)c2cc(C)ccc2C)c1 [Compound 11, 5,5’-(adipoylbis((2,5-dimethylphenyl)azanediyl))bis(2,2-dimethyl-pentanoic acid)]	activated both Fe^2+-sGC and Fe^3+-sGC; also recorded: exhibited sGC activation	typical S-shaped pattern		
Cc1ccc(C(C)C)c(OCCCC(C)(C)C(=O)O)c1 [Compound 7c, 5-(2-isopropyl-5-methylphenoxy)-2,2-dimethylpentanoic acid]	activated both Fe^2+-sGC and Fe^3+-sGC; also recorded: well tolerated	bell-shaped curve		
Cc1ccc(C)c(OCCCCCC(=O)O)c1 [Compound 4d, 6-(2,5-dimethylphenoxy)hexanoic acid]	activated both Fe^2+-sGC and Fe^3+-sGC	typical S-shaped pattern	diminished	activation of Fe2+-sGC [4]: tolerated

More lines, main results first:

sGC activation [1]	shape of the activation curve [3]	Compound	activation of Fe3+-sGC [3]	further results
does not activate sGC		O=C(O)CCCCCOc1ccccc1 [Compound 8b, 6-phenoxyhexanoic acid]		
activated both Fe^2+-sGC and Fe^3+-sGC	bell-shaped curve	CCCCCCC(CCCOc1cc(C)ccc1C)C(=O)O (centres unmarked) [Compound 15b, 2-(3-(2,5-dimethylphenoxy)propyl)octanoic acid]		
activated both Fe^2+-sGC and Fe^3+-sGC	typical S-shaped pattern	Cc1ccc(C)c(NCCCC(C)(C)C(=O)O)c1 [Compound 7a, 5-((2,5-dimethylphenyl)amino)-2,2-dimethylpentanoic acid]		
